Screening results (PubChem BioAssay)
UPR XBP1 act = activators of adaptive arm of unfolded protein response (XBP1). activation, % at 20 µM. CHO-XBP1 luciferase reporter, IRE1-XBP1 UPR activation, luminescence; percent of tunicamycin response, DMSO as zero. 330,000 tested, 0.33% active. AID 463104;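 active means versus positive control, 20 µM dose yields 30% or more activation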;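 further: 100% = tunicamycin at 10 µg/mL and 0% = DMSO only wells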
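Material: CHO cell line with stable XBP1 luciferase reporter; schedule: 16-18 h cell attachment at 37 °C, then 6 h compound exposure; signal: glow luminescence from Steady-Glo reagent; medium: serum-containing F12 medium, 10% FBS; benchmarks: tunicamycin 10 µg/mL and vehicle-only wells; read-out: percent activation relative to tunicamycin reference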
CHOP inhibitor = inhibitors of CHOP induction in ER stress response. CHO-K1 CHOP-promoter luciferase, tunicamycin-induced, 15-18 h. inhibition, % at 10 µM. 220,000 tested, 3.8% active;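 active means compounds that reduced the stress-induced luciferase reporter signal by more than about 70% of percent inhibition, limit read from the data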;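 further: 0% = tunicamycin plus vehicle and 100% = wells without tunicamycin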
Jurkat NFkB inh = inhibitors of the PMA/ionomycin-induced NF-kB reporter in Jurkat cells; AID 435003; PMA/ionomycin-induced NF-kB luciferase reporter, luminescence; inhibition, % at 4 µM; 330,000 tested, 0.53% active; in the data active means inhibition above about 50%
UPR CHOP act = activators of apoptotic arm of unfolded protein response (CHOP) | CHO-CHOP luciferase reporter, UPR activation, luminescence; percent of tunicamycin response over DMSO baseline | activation, % at 10 µM | 330,000 tested, 0.34% active;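 active means at 10 µM dose, activation of 40% or more, normalized to positive control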;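 further: 100% = tunicamycin at 10 µg/mL and 0% = DMSO alone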
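measured by = luciferase luminescence | assay system = CHO-CHOP cells, stable luciferase reporter of PERK-eIF2a-CHOP signalling | amount = 500 reporter cells seeded per well | timing = 6 h compound exposure at 37 °C after overnight seeding | controls = positive tunicamycin 10 µg/mL, negative DMSO alone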
697 NFkB inh = lowers PMA/ionomycin-induced NF-kB signal in 697 B cells; AID 435022; 330,000 tested, 0.33% active; 697 B-cell NF-kB luciferase reporter, 16 h; inhibition, % at 4 µM; in the data active means inhibition above about 35%
Numbers without * were called inactive; x = no result given; ! = not confirmed by another sample. The sample as a whole holds a higher share of hits than the screen did.

SMILES	UPR XBP1 act	CHOP inhibitor	Jurkat NFkB inh	UPR CHOP act	697 NFkB inh
CC1(C)NC(=O)N(CCOCCOc2ccccc2-c2ccccc2)C1=O	-4	-3	7	-1	4
COC(OC)c1ccc(C#N)c(SCc2ccc(C)cc2)n1	-1	17	6	0	-8
CN(Cc1ccccc1)C(=O)CN1C(=O)NC(C)(c2ccc(Cl)cc2)C1=O (stereo not given)	3	x	6	1	15
COc1ccccc1N1CCN(c2nc(-c3ccccc3)cc(C(F)(F)F)n2)CC1	-2	-12	-10	-1	0
CSc1nc(N)nc2c1ncn2CC(=O)NCCNc1ccc([N+](=O)[O-])cn1	-2	x	-6	2	8
CSc1nc2n(n1)C(C)C1=C(CCCC1=O)N2 (stereo not given)	-2	-6	7	2	1
CCOc1ccc(N2C(=O)CC(SC(=NC)Nc3cccc(F)c3)C2=O)cc1 (stereo not given)	-3	9	-6	-1	3
CC(=O)N1CCN(CC(=O)Nc2ccccc2Sc2ccc(Cl)cc2)CC1	0	17	0	0	-6
COc1ccc(N=Cc2nc(-c3ccccc3)oc2OC(C)=O)cc1	4	-2	-3	1	-3
O=C(Nc1ccccc1)Nc1snnc1C(=O)Nc1cccc(O)c1	2	78*	-13	-1	4
COC(=O)c1cccc(NC(=O)CN2CCOCC2)c1	2	72*	15	0	9
Cc1nn(CC(O)COc2ccc3c(c2)CCC3)c(C)c1Br (stereo not given)	-3	82*	0	7	-11
CC1CCN(C(=O)Cn2c(=O)n(CCc3ccccc3)c(=O)c3ccccc32)CC1	-1	88*	6	-2	2
Cc1ccc(OCC(=O)NNC(=O)CSc2ncnc3sc(C)c(C)c23)cc1	2	89*	-2	-2	-26
NC(=O)CC[C@@H]1NC(=O)[C@@H]2CCCN2C(=O)c2cc([N+](=O)[O-])cc(I)c2NCCCC[C@@H](C(=O)NC(CC(=O)O)C(N)=O)NC1=O (stereo not given in full)	-2	4	1	0	1
Cc1ccc(-n2nnnc2C(Cl)(Cl)c2nnnn2-c2ccc(C)cc2)cc1	-4	80*	8	5	0
Cc1ccc(-c2nc3ncccc3o2)cc1NC(=O)c1cc2ccccc2o1	-6	70*	7	-3	15
COc1ccc(-c2csc(NC(=O)c3ccccc3NS(=O)(=O)c3ccc(F)c(F)c3)n2)cc1	3	79*	16	6	-8
CC(=O)c1ccc(OCC(=O)N2CCCC2c2ccc3c(c2)OCCCO3)cc1 (stereo not given)	0	x	1	0	13
Cn1cnnc1SCC(=O)c1c(N)n(Cc2ccccc2)c(=O)n(C)c1=O	-3	3	18	0	12
CC(NC(=O)C(=O)N/N=C/c1ccccc1)c1ccccc1 (stereo not given)	3	71*	-6	2	13
CCc1ccc(C(=O)c2cncc(Br)c2)cc1	1	74*	-31	2	-19
COc1ccc(CC(=O)Nc2cc(C)c3c(=O)oc4ccccc4c3n2)cc1	-2	x	5	1	14
COCCN(CCOC)S(=O)(=O)c1ccc(C(=O)Nc2sc3c(c2C(N)=O)CCCCC3)cc1	19	82*	-30	6	-37
O=C(COc1ccccc1)Nc1cccc2nsnc12	0	76*	-10	0	22
SMILES	UPR XBP1 act	CHOP inhibitor	Jurkat NFkB inh	UPR CHOP act	697 NFkB inh
O=C(CSc1ccc2nnc(-c3ccccc3)n2n1)N1CCCCC1	0	x	7	1	14
O=C(c1ccc(Cl)cc1)C(Cn1cncn1)C(Sc1ccccc1)c1ccccc1 (stereo not given)	0	78*	15	1	-61
COc1cc(NC(=S)N2CCN(c3ccccn3)CC2)cc(OC)c1	-1	-4	-14	0	-12
CN(C(=O)COC(=O)C1=COCCO1)c1c(N)n(Cc2ccccc2)c(=O)[nH]c1=O	-2	x	12	1	14
CC1(C)CC(=O)C2=C(C1)NC(Nc1nc3ccccc3o1)=NC2c1ccccn1 (stereo not given)	6	-15	0	-1	5
Cc1ccccc1OCCCc1c(C)n[nH]c1C	0	-6	21	3	-9
O=C(Nc1ccccc1N(C(=O)c1ccco1)S(=O)(=O)c1cccs1)c1ccco1	-4	85*	3	-2	5
CC1=CC(C)(C)N2C(=O)C3(NCCc4c3[nH]c3ccccc43)c3cc(C)cc1c32 (stereo not given)	-2	-16	4	2	8
O=C(O)CCCNC(=O)c1nn(Cc2ccccc2)c(=O)c2ccccc12	6	x	-12	2	3
O=C(COC(=O)Cc1ccc(Cl)cc1Cl)Nc1ccc(OC(F)F)cc1	0	22	4	0	13
COc1ccc2c(c1)CCc1c(C(=O)Nc3ccc(OC)c(OC)c3)noc1-2	4	76*	5	2	26
Cc1nc(Nc2ccc(Cl)c(Cl)c2)sc1C(=O)Nc1ccccc1	4	96*	-7	5	-2
CCOC(=O)c1cc(=O)n(Cc2ccccc2C)c2ccccc12	2	71*	8	-1	10
Cc1cc(=O)oc(C)c1C(=O)OCC(=O)c1ccc2ccccc2c1	-3	71*	4	-1	-29
Cc1ccc(N=C(NOCc2ccc(Cl)cc2Cl)c2nonc2N)c(C)c1	-1	64	19	-1	9
O=C(Nc1ccccc1)c1nn(-c2cccc(C(F)(F)F)c2)ccc1=O	-5	0	5	2	10
CN1CCN(c2nc(-c3ccccc3)nc(-c3ccccc3)c2C#N)CC1	1	68	14	1	6
CC(=O)n1nc(-c2ccccc2)nc1NCc1ccc(F)cc1	4	74*	-9	0	-13
Cc1c(C(=O)Nc2nnc(SCc3ccccc3Cl)s2)cccc1[N+](=O)[O-]	-1	78*	-7	1	-16
CCN1CCN(S(=O)(=O)c2ccc(Cl)c(C(=O)NC(C)c3ccccc3Cl)c2)CC1 (stereo not given)	0	x	-5	2	-4
CC1=C(C)C(=O)C(CCCCC#CCCCC#CCO)=C(C)C1=O	-9	73*!	4	0	-28
Cc1cc(NS(=O)(=O)c2ccc(NC(=O)C(c3ccccc3)c3ccccc3)cc2)no1	2	91*	3	0	-12
CCc1ccc([C@@H]2CC=C(C(=O)O)[C@H](c3ccc(C(C)(C)C)cc3)N2S(=O)(=O)c2ccc(C)cc2)cc1	12	x	4	9	-3
FC(F)(F)c1cccc(N2CCN(c3ccc4nnc(-c5ccccc5)n4n3)CC2)c1	0	85*	7	0	-3
N#CC1=C(SCC(=O)NC23CC4CC(CC(C4)C2)C3)NC(=O)C(C#N)C12CCCCC2 (stereo not given)	-3	85*	12	2	-45
CN(C)S(=O)(=O)c1ccc(NC=O)cc1	-6	-5	3	0	7
COc1ccccc1Nc1nc(N)nc(CN2CCN(c3ccccc3F)CC2)n1	1	83*	-2	0	-7
